Assay results: ChEMBL document CHEMBL1123454, “New alpha-methylene gamma-lactone derivatives of substituted nucleic acid bases as potential anticancer agents” (1986)
≈ marks a conversion by molar mass, not a printed value.

Legend:
Mus musculus [1] = test: Compound was tested in vivo for antitumor activity at 25 mg/kg dose; assay type: functional
In short: (§1)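 Swiss male mice (18–20 g) inoculated ip on day 0 with 1×10^6 Ehrlich ascites carcinoma cells in 0.2 mL saline. Starting 24 h later, ip dosing once daily for 7 days; compound homogenized in saline with 2% Tween-80, at most 0.01 mL/g. Controls received vehicle alone. Six mice per dose, one control group per six groups. Deaths counted daily; median survival times expressed as T/C.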

Mus musculus [2] = test: Average survival days was measured by administrating the compound to Ehrlich ascites carcinoma (EAC) in swiss mice at 25 mg/kg dose; assay type: functional
In short: (§2)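 Swiss male mice (18–20 g) inoculated ip on day 0 with 1×10^6 EAC cells diluted in normal saline. Daily ip treatment began 24 h later for 7 days, compound homogenized in saline with 2% Tween-80, dose volume ≤0.01 mL/g; vehicle controls. Six mice per dose, one control group per six groups. Deaths counted daily; median survival times, T/C.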

Mus musculus [3] = test: Compound was tested in vivo for antitumor activity at 12 mg/kg dose; assay type: functional; in short: as §1
Mus musculus [4] = test: Average survival days was measured by administrating the compound to Ehrlich ascites carcinoma(EAC) in swiss mice at 12 mg/kg dose; assay type: functional; in short: as §2
PS = test: In vitro concentration required to reduce the growth rate of PS cells in culture by 50%; conditions: Mus musculus, read-out: ED50 (the source's name)
[5] = In vitro concentration required to reduce the growth rate of KB cells in culture by 50%; assay type: functional; conditions: Homo sapiens, read-out: ED50 (the source's name)
In short: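 Cytotoxicity screened at the National Cancer Institute by its standard protocol against murine P-388 lymphocytic leukemia (PS) and human nasopharyngeal carcinoma KB cells in culture. ED50 (μg/mL) is the concentration that halves the growth rate relative to control cultures.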

Mus musculus [6] = test: Average survival days was measured by administrating the compound to Ehrlich ascites carcinoma (EAC) in swiss mice at 12 mg/kg dose; assay type: functional; in short: as §2

C=C1CC(CC)(CCn2cc(C)c(=O)[nH]c2=O)OC1=O (stereo not given)
T/C (Mus musculus [1]): 170 | Average survival days (Mus musculus [2]): 25.5 | T/C (Mus musculus [3]): 163 | Average survival days (Mus musculus [4]): 24.5

C=C1CC(CC)(CCn2cnc3c(S)ncnc32)OC1=O (stereo not given)
T/C (Mus musculus [1]): 113 | Average survival days (Mus musculus [2]): 17.5 | T/C (Mus musculus [3]): 116 | Average survival days (Mus musculus [4]): 18

C=C1CC(C)(Cn2cnc3c(O)ncnc32)OC1=O (stereo not given)
T/C (Mus musculus [1]): 110 | Average survival days (Mus musculus [2]): 16.5 | T/C (Mus musculus [3]): 107 | Average survival days (Mus musculus [4]): 16

C=C1CC(C)(Cn2cnc3c(S)ncnc32)OC1=O (stereo not given)
T/C (Mus musculus [1]): 123 | EC50 (PS): > 10 µg/mL | Average survival days (Mus musculus [2]): 18.5 | T/C (Mus musculus [3]): 107 | EC50 [5]: > 10 µg/mL | Average survival days (Mus musculus [4]): 16

O=c1[nH]cc(F)c(=O)[nH]1 [FLUOROURACIL]
T/C (Mus musculus [1]): 220 | Average survival days (Mus musculus [2]): 33

C=C1CC(CC)(CCn2cnc3c(Cl)ncnc32)OC1=O (stereo not given)
T/C (Mus musculus [1]): 161 | EC50 (PS): 0.25 µg/mL (≈ 0.815 µM) | Average survival days (Mus musculus [2]): 25 | T/C (Mus musculus [3]): 126 | EC50 [5]: 2.6 µg/mL (≈ 8.48 µM) | Average survival days (Mus musculus [4]): 19.5

C=C1CC(CC)(CCn2cc(F)c(=O)[nH]c2=O)OC1=O (stereo not given)
T/C (Mus musculus [1]): 126 | Average survival days (Mus musculus [2]): 19.5 | T/C (Mus musculus [3]): 148 | Average survival days (Mus musculus [4]): 23

C=C1CC(C)(Cn2cnc3c(Cl)ncnc32)OC1=O (stereo not given)
T/C (Mus musculus [1]): 160 | EC50 (PS): 0.17 µg/mL (≈ 0.61 µM) | Average survival days (Mus musculus [2]): 24 | T/C (Mus musculus [3]): 133 | EC50 [5]: 1.5 µg/mL (≈ 5.38 µM) | Average survival days (Mus musculus [4]): 20

C=C1CC(CC)(CCn2ccc(=O)[nH]c2=O)OC1=O (stereo not given)
T/C (Mus musculus [1]): 126 | EC50 (PS): 0.35 µg/mL (≈ 1.32 µM) | Average survival days (Mus musculus [2]): 19.5 | T/C (Mus musculus [3]): 129 | EC50 [5]: 2.8 µg/mL (≈ 10.6 µM) | Average survival days (Mus musculus [6]): 20

C=C1CC(CC)(CCn2cc(F)c(=O)n(CCC3(CC)CC(=C)C(=O)O3)c2=O)OC1=O (stereo not given)
T/C (Mus musculus [1]): 123 | Average survival days (Mus musculus [2]): 21 | T/C (Mus musculus [3]): 138 | Average survival days (Mus musculus [4]): 23.5

C=C1CC(CC)(CCn2cnc3c(O)ncnc32)OC1=O (stereo not given)
T/C (Mus musculus [1]): 109 | Average survival days (Mus musculus [2]): 17 | T/C (Mus musculus [3]): 113 | Average survival days (Mus musculus [4]): 17.5
